Source: PubChem (The Scripps Research Institute Molecular Screening Center)
OXTR potentiate: human OXTR potentiators, primary screen, fluorescence, CHO-OTR cells, Fluo-8 calcium. Oxytocin receptor (Homo sapiens), P30559. Fluo-8 calcium fluorescence, potentiator mode; 0% = oxytocin EC15, 100% = EC100. activation, % at 3 µM. actives 0.061% (n = 320,000). AID 2445, 2010;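 active = activation above that plate's cutoff, the mean activation of tested compounds plus 3 SD, cut at about 6.6% in these data, passing the limit was not always enough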
Target sequence (P30559 whole entry, looked up): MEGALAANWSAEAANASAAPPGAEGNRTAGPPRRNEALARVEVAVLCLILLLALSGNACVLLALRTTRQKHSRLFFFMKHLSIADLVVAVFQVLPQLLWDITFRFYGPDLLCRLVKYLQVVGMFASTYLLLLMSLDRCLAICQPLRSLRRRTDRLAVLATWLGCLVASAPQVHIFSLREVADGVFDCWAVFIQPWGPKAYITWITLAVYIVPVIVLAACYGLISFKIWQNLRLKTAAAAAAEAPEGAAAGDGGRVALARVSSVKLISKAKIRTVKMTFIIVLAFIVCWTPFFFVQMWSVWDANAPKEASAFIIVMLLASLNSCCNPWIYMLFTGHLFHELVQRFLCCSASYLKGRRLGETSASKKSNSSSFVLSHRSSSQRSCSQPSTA
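System: human OTR in CHO cells; Also added: sub-maximal oxytocin, roughly EC15; Timing: compound 6 min at room temperature before oxytocin, 100 s read; Technique: Fluo-8 intracellular calcium fluorescence, ex 470-495, em 515-575 nm; Controls: oxytocin EC15 low and EC100 high; Replication: singlicate.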
TAAR1 antagonist: human TAAR1 antagonists, primary screen, Fluo-8 calcium fluorescence, CHO RD-HGA16 cells | antagonist | inhibition, % at 3 µM | Trace amine-associated receptor 1 (Homo sapiens), Q96RJ0 | actives 1.5% (n = 360,000) | AID 624466, 2012;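 active = inhibition above a per-plate cutoff, the mean inhibition of test compounds on that plate plus 3 SD, cut at about 49% in these data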
Target sequence (Q96RJ0 whole entry, looked up): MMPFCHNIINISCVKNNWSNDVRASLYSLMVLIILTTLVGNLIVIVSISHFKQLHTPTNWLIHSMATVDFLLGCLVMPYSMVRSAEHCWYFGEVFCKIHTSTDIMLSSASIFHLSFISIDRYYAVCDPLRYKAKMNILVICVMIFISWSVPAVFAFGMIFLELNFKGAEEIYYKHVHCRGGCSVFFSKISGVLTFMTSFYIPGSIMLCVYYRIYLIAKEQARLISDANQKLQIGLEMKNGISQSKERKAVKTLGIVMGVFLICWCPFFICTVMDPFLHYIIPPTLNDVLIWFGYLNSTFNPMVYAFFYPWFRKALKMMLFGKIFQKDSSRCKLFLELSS
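Test system – hTAAR1-expressing CHO RD-HGA16 cells, Gα16-coupled · Also added – β-PEA at EC80 concentration, post-compound challenge · Compound – 3 µM, single point · Incubation – dye loading 75 min at 37 °C, then 30 min room temperature · Measured by – Fluo-8 intracellular calcium dye fluorescence, real-time kinetic reads · Benchmarks – vehicle and agonist controls · Replicates – singlicate, one well per test compound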
TAAR1 agonist: human TAAR1 agonists, primary screen, Fluo-8 calcium fluorescence, CHO RD-HGA16 cells. Trace amine-associated receptor 1 (Homo sapiens), Q96RJ0. vehicle wells 0%, saturating PEA agonist 100%. activation, % at 3 µM. actives 0.99% (n = 360,000);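 active = activation above the mean activation of all test compounds in the run plus 3 SD, cut at about 38% in these data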
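Test system: RD-HGA16 (CHO) cells co-expressing Gα16 and hTAAR1; dosing: one-point dosing at 3 µM (nominal); timing: 17-24 h seeding, 75 min 37 °C dye, 30 min RT; signal: kinetic Fluo-8 calcium fluorescence; read-out basis: % activation relative to PEA EC100 response; controls: DMSO and PEA EC100; replicates: n 1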
V1aR counter: agonists of human V1a receptor, primary screen, counter-screen for OXTR agonist project, fluorescence, CHO-V1R cells; Vasopressin V1a receptor (Homo sapiens), P37288; Fluo-8 calcium fluorescence, agonist mode; 0% DMSO, 100% 3 nM vasopressin; activation, % at 3 µM; actives 0.25% (n = 320,000); AID 2797, 2010;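 active = activation above the mean activation of all tested compounds plus 3 SD, per screening run, cut at about 20% in these data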;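 note: signal is peak over basal fluorescence ratio across a 100 second FLIPR read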
OXTR ag: human OXTR agonists, primary screen, fluorescence, CHO-OTR cells, Fluo-8 calcium; Fluo-8 calcium fluorescence; normalized: DMSO 0%, oxytocin 100%; activation, % at 3 µM; actives 0.32% (n = 320,000);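 active = activation above the mean of all tested compounds plus 3 SD, cutoff set per screening run, cut at about 20% in these data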;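 note: peak over basal fluorescence ratio from a 100 s FLIPR kinetic read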
TAAR1 ag conf: human TAAR1 agonists, retest of hits, confirmation, Fluo-8 calcium fluorescence, CHO RD-HGA16 cells | shares compounds with TAAR1 agonist | scaled: DMSO 0%, maximal phenethylamine 100% | activation, % at 3 µM | actives 82% (n = 2,400) | AID 651783, 2012;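 active = activation above a cutoff set at the run's mean compound activation plus 3 SD, cut at about 39% in these data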
Ga16 nonsel ag: nonselective calcium mobilization agonists, CHO-Ga16 cells, counter-screen for hTAAR1 agonist project, cell-based, fluorescence, CHO-Ga16 parental line; activation, % at 3 µM; Fluo-8 calcium fluorescence; normalized to maximal ATP response, DMSO zero; shares compounds with TAAR1 agonist; actives 50% (n = 2,400);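 active = activation above the run cutoff, the mean activation over all tested wells plus 3 SD, cut at about 12% in these data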
TAAR1 desensitize: TAAR1 desensitization by agonist hits, confirmation, counter-screen for TAAR1 agonist project, cell-based, fluorescence, tachyphylaxis | inhibition, % at 3 µM | CHO RD-HGA16 hTAAR1, Fluo-8 calcium, beta-PEA response inhibition | shares compounds with TAAR1 agonist | actives 46% (n = 2,400);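 active = inhibition above the run cutoff, the mean inhibition of all test compounds plus 3 SD, cut at about 49% in these data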;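 note: beta-PEA stimulus applied at its EC80; loss of beta-PEA calcium signal after compound pretreatment read as receptor desensitization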
Ga16 nonsel ant: inhibition of ATP-evoked calcium response in CHO-Ga16 cells, counter-screen for TAAR1 agonist project, cell-based, fluorescence. shares compounds with TAAR1 agonist. CHO-Ga16 ATP-induced calcium, Fluo-8 fluorescence. inhibition, % at 3 µM. actives 39% (n = 2,400). AID 651952, 2012;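 active = inhibition above the plate's mean compound inhibition plus 3 SD, computed per plate, cut at about 22% in these data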
Of the large screens only hits and unclear results are named; the others gave an inactive call (follow-up assays come after a bar, where shown). Sampled rows, rich in hits. Any-hit rate of the full collection: about 2.3%.

O=C(NCc1cccnc1)c1ccc(Br)s1	none
Cc1ccc(NC(=O)N2CCc3ccccc3C2)c(C)c1	TAAR1 agonist 92 | TAAR1 ag conf 66 | Ga16 nonsel ag inactive | TAAR1 desensitize inactive | Ga16 nonsel ant inactive
O=C(CCCn1c(=S)[nH]c2cc3c(cc2c1=O)OCO3)NCCc1ccccc1Cl	TAAR1 agonist 52 | TAAR1 ag conf inactive | Ga16 nonsel ag inactive | TAAR1 desensitize inactive | Ga16 nonsel ant inactive
COc1ccc2nc(NC(=O)c3ccccc3[N+](=O)[O-])sc2c1	none
O=C(Nc1ccccc1)N1CCc2ccccc2C1	TAAR1 agonist 48 | TAAR1 ag conf 54 | Ga16 nonsel ag inactive | TAAR1 desensitize inactive | Ga16 nonsel ant inactive
CCOc1ccc(NS(=O)(=O)c2ccc(NC(=S)NC(C)=O)cc2)cc1	TAAR1 agonist 85.5, V1aR counter 26.6, OXTR ag 29.1 | TAAR1 ag conf 74.6 | Ga16 nonsel ag 48.2 | TAAR1 desensitize 53.4 | Ga16 nonsel ant 33.1
CC1=C(C(=O)N(C)C)CC(CC(=O)NC2CCCCC2)C(=O)N1CCCN1CCCC1=O (stereo unspecified)	none (no result: OXTR potentiate, V1aR counter, OXTR ag)
Cc1cc(S(=O)(=O)Nc2cccc(Cl)c2)c(C)s1	TAAR1 agonist 40 | TAAR1 ag conf 60 | Ga16 nonsel ag inactive | TAAR1 desensitize inactive | Ga16 nonsel ant inactive
O=C(O)c1ccccc1-c1ccc(/C=C/c2cc(C(F)(F)F)[nH]c(=O)n2)o1	TAAR1 agonist 237 (no result: OXTR potentiate, V1aR counter, OXTR ag) | TAAR1 ag conf 69 | Ga16 nonsel ag 117 | TAAR1 desensitize inactive | Ga16 nonsel ant 28
COc1ccc(NC(=O)Nc2nc(C(N)CC(C)C)cs2)cc1 (stereo unspecified)	none (no result: OXTR potentiate, V1aR counter, OXTR ag)
Cc1cc(=O)[nH]c(SCC(=O)NCCc2ccccc2)n1	none (no result: TAAR1 antagonist, TAAR1 agonist) | Ga16 nonsel ag inactive | Ga16 nonsel ant inactive
COC(=O)C1=C(C)N(Cc2cccc(C(F)(F)F)c2)C(=NCC2CC2)NC1c1ccccc1 (stereo unspecified)	TAAR1 antagonist 97, TAAR1 agonist 121 (no result: OXTR potentiate, V1aR counter, OXTR ag) | TAAR1 ag conf 115 | Ga16 nonsel ag 79 | TAAR1 desensitize 100 | Ga16 nonsel ant 74
Cc1nc(N)c(C#N)c(-c2ccccc2Cl)c1C	TAAR1 agonist 73 | TAAR1 ag conf 66 | Ga16 nonsel ag 44 | TAAR1 desensitize inactive | Ga16 nonsel ant inactive
Cc1ccc(SC(=O)c2c(C)noc2-c2cc(C)on2)cc1	none
CCN(CCn1cccn1)C(=O)CC1C(=O)NCCN1CCc1ccccc1 (stereo unspecified)	TAAR1 agonist 77.7 | TAAR1 ag conf 93.4 | Ga16 nonsel ag inactive | TAAR1 desensitize 82.1 | Ga16 nonsel ant inactive
Cc1ncc(C(O)c2ccc(N(C)C)cc2)n1Cc1ccccc1 (stereo unspecified)	none (no result: OXTR potentiate, V1aR counter, OXTR ag)
O=C(NCN1CCc2ccccc2C1)c1ccccc1	TAAR1 antagonist 54, TAAR1 agonist 82 | TAAR1 ag conf 50 | Ga16 nonsel ag inactive | TAAR1 desensitize inactive | Ga16 nonsel ant inactive
COC(=O)c1cc(OC)c(OC)cc1NC(=O)CCN1C(=O)C2CCCCC2C1=O (stereo unspecified)	none (no result: OXTR potentiate, V1aR counter, OXTR ag)
COC(=O)c1ccc2nc(-c3ccc(C)cc3)c(CC(C)(C)C)n2c1	none (no result: OXTR potentiate, V1aR counter, OXTR ag)
Cc1ccc(-c2csc(NCCn3c(C)nc4cc(C(F)(F)F)ccc43)n2)cc1	none
Nc1nc(Cl)cc(NCCc2ccc(O)cc2)n1	none
CC(NC(=O)Cc1ccc(-c2ccccc2)cc1)c1ccccc1 (stereo unspecified)	TAAR1 agonist 60 | TAAR1 ag conf inactive | Ga16 nonsel ag 18 | TAAR1 desensitize inactive | Ga16 nonsel ant inactive
CCN1CCN(c2ccc(NC(=O)CCc3c(C)nc4c(-c5ccccc5)c(C)nn4c3C)cc2)CC1	none (no result: TAAR1 antagonist, TAAR1 agonist) | Ga16 nonsel ag inactive | Ga16 nonsel ant inactive
COc1ccccc1CNS(=O)(=O)c1ccc(-n2cnnn2)c(OC)c1	none
O=C(Nc1ccc(C(=O)c2ccccc2)cc1)c1ccccc1	none
CCN(c1ccccc1)S(=O)(=O)c1ccc(C(=O)NCC(c2ccccc2OC)N2CCCC2)cc1 (stereo unspecified)	TAAR1 agonist 46 (no result: OXTR potentiate, V1aR counter, OXTR ag) | TAAR1 ag conf 60 | Ga16 nonsel ag 13 | TAAR1 desensitize inactive | Ga16 nonsel ant 25
CCc1cc(CC)c(/C=N/NC(N)=O)c(CC)c1	none
Fc1ccc(Nc2nc(N3CCOCC3)c3ccccc3n2)cc1	TAAR1 antagonist 63.2, TAAR1 agonist 64.8 | TAAR1 ag conf 65.0 | Ga16 nonsel ag inactive | TAAR1 desensitize inactive | Ga16 nonsel ant inactive
CCc1cccc(C)c1Nc1nc2ccccc2n2cnnc12	none
CC(C)(C)OC(=O)NCc1ccc(CNC(=O)c2nc[nH]c2C(=O)NCc2ccc(CNC(=O)OC(C)(C)C)cc2)cc1	none
O=C(Nc1ccc2c(c1)OCCO2)Nc1ccc2c(c1)OCO2	none
CCOC(=O)c1ccc(NC(=S)N(CCN2CCCCCC2)Cc2cccs2)cc1	none
Cc1ccc(SCC(=O)Nc2ccc(N3CCN(C)CC3)c(F)c2)c(C)c1	TAAR1 antagonist 52.3, TAAR1 agonist 60.1 | TAAR1 ag conf 79.6 | Ga16 nonsel ag inactive | TAAR1 desensitize 75.0 | Ga16 nonsel ant inactive
O=C(NCCc1ccccc1)c1nc2nc(-c3cccs3)cc(C(F)(F)F)n2n1	TAAR1 antagonist 84, TAAR1 agonist 84 | TAAR1 ag conf 91 | Ga16 nonsel ag inactive | TAAR1 desensitize 90 | Ga16 nonsel ant inactive
COc1ccc(-c2cc(NC(C)=O)c3ncc(-c4ccc(OC)c(OC)c4)n3c2)c(OC)c1	none (no result: OXTR potentiate, V1aR counter, OXTR ag)
